This is an account of results in ChEMBL document CHEMBL1127289, “DNA-directed alkylating agents. 6. Synthesis and antitumor activity of DNA minor groove-targeted aniline mustard analogues of pibenzimol (Hoechst 33258)” (J Med Chem, 1994).

Active and inactive are the calls of the source.

The subject of one assay is P388. Briefly: Concentration of the drug to inhibit wild type P388 murine leukemia cell growth in culture. It counts as functional, cell-based. The note with it: Mus musculus. Summed up: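 P388 cells maintained in log phase in RPMI 1640 with 10% fetal calf serum. Drug present throughout 72 h growth. Final density read by a modified MTT method. IC50 is the nominal concentration reducing cell density to 50% of controls, with eight control cultures per plate.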

In assay [1] the test system is CHO-AA8. Put plainly: Concentration of the drug to inhibit chinese hamster ovary derived cell (AA8) growth in culture. It is filed as functional, cell-based. Particulars: Cricetulus griseus. Summed up: (§1)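 AA8 (wild-type) and UV4 (mutant) lines maintained in log phase in Alpha MEM with 10% fetal calf serum. Drug exposure for 18 h, ended by three washes in fresh medium, then a further 72 h growth. Cell density read by methylene blue staining. IC50 is the nominal concentration giving 50% of control density, with eight controls per plate. HF = IC50(AA8)/IC50(UV4).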

Assay [2] relates to CHO-AA8. Briefly: (§2) Hypersensitivity factor(HF) was determined as ratio of IC50(AA8) to IC50(UV4). It is filed as functional, Cricetulus griseus. Summed up:
as §1

The test system of assay [3] is Nucleic Acid. Put plainly: (§3) Intrinsic association constant for reversible binding of compounds to calf thymus DNA at 20 degree C. Particulars: Bos taurus. It counts as nucleic-acid assay.
The species named for assay [4] is Mus musculus. Briefly: Tested for percentage increase in lifespan of drug-treated tumor-bearing animals when treated at optimal dose. It counts as functional. Summed up:
(§4)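 P388 leukemia: 10^6 tumor cells inoculated intraperitoneally. 24 h later (day 1), a single intraperitoneal dose in 0.1 mL of 30% v/v EtOH/water. The optimal dose is given in mg/kg. ILS is the percentage increase in lifespan at the optimal dose; ILS > 20% is considered significant. Groups of 6 animals, with long-term survivors counted.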

Assay [5] concerns Mus musculus. Briefly: Tested for the intraperitoneal optimal dose of 0.1 mL in tumor cells. It counts as functional. Summed up: as §4
Assay [6] deals with Nucleic Acid. The description is as §3. It counts as functional. Set-up: scale not given here. The note with it: Bos taurus.
A short description of assay [7]: as §2. It is filed as functional. Summed up:
as §1

For assay [8], the species on record is Mus musculus. Put plainly: Tested for percentage increase in lifespan of drug-treated tumor-bearing animals when treated at optimal dose; NA=Inactive. It counts as functional, organism-based. The essentials:
as §4

The species named for assay [9] is Mus musculus. Put plainly: Tested for percentage increase in lifespan of drug-treated tumor-bearing animals when treated at optimal dose; Inactive. It is filed as functional, organism-based. Summed up: as §4

The term IC50 denotes the concentration needed to halve the response being measured. Regarding `CCN(CCCl)c1cc(CN(C)C)cc(NC(=O)c2ccc(C(=O)Nc3cc(CN(C)C)cc(N(CC)CCCl)c3)cc2)c1`, in the assay on P388, the concentration for half-maximal inhibition (IC50) was found to be 7000 nM.

As usually defined, the ILS is the gain in survival time of treated over control animals, in per cent. For the compound `CN1CCN(c2ccc3[nH]c(-c4ccc5[nH]c(-c6ccc(N(CCCl)CCCl)cc6)nc5c4)nc3c2)CC1`, the figures for the concentration for half-maximal inhibition (IC50) in the assay on CHO-AA8 [1] and with P388 were 1680 nM and 800 nM, respectively. For the same compound, the Ratio in the assay with CHO-AA8 [2] is 24. Besides, the DNA binding in the assay with Nucleic Acid [3] was 7.52 log M-1. Besides, the increase in life span (ILS) in the assay listed under Mus musculus [4] worked out at 106%. For the same compound, in the assay on Mus musculus [5], the OD came to 30 mg/kg.

For the compound `CN1CCN(c2ccc3[nH]c(-c4ccc5[nH]c(Cc6ccc(N(CCCl)CCCl)cc6)nc5c4)nc3c2)CC1`, the IC50 with CHO-AA8 [1] is 1500 nM; with P388 it was 850 nM. In the assay on Nucleic Acid [6], this compound had a DNA binding of 6.73 M⁻¹. This compound yielded an ILS in the assay filed under Mus musculus [4] of 71%. Further, the OD in the assay with Mus musculus [5] was 13.3 mg/kg. In addition, in [7], the Ratio came to 59.

For the compound `CN1CCN(c2ccc3[nH]c(-c4ccc5[nH]c(-c6ccc(O)cc6)nc5c4)nc3c2)CC1` [HOECHST 33258], the DNA binding in the assay on Nucleic Acid [3] is 1.82 log M-1. Further, in the assay filed under Mus musculus [8], the ILS result was “inactive”. In the assay on Mus musculus [5], this compound displayed an OD of 20 mg/kg. In addition, in the assay with P388, the IC50 was determined as 1200 nM.

On to `CN1CCN(c2ccc3[nH]c(-c4ccc5[nH]c(CCCCCCc6ccc(N(CCCl)CCCl)cc6)nc5c4)nc3c2)CC1`, for which the IC50 was found to be 400 nM with CHO-AA8 [1] and 60 nM in the assay on P388. In the assay on Nucleic Acid [6], the DNA binding was found to be 3.89 M⁻¹. The compound also returned an ILS in the assay listed under Mus musculus [4] of 23%. In the assay on Mus musculus [5], this compound showed an OD of 8.9 mg/kg. The Ratio in assay [7] was 20.

Turning to `CCN(CC)c1ccc(-c2nc3cc(-c4nc5cc(N6CCN(C)CC6)ccc5[nH]4)ccc3[nH]2)cc1`, the IC50 was 10000 nM in the assay with CHO-AA8 [1] and 1200 nM in the assay with P388. Besides, the Ratio in the assay with CHO-AA8 [2] was determined as 1.5. The DNA binding with Nucleic Acid [3] is 6.24 log M-1. Besides, in the assay listed under Mus musculus [4], the ILS is on record as 50%. In addition, the OD with Mus musculus [5] came out at 20 mg/kg.

For `CN1CCN(c2ccc3[nH]c(-c4ccc5[nH]c(CCc6ccc(N(CCCl)CCCl)cc6)nc5c4)nc3c2)CC1`, the IC50 stood at 330 nM with CHO-AA8 [1] and 10 nM with P388. In addition, in the assay with Nucleic Acid [6], the DNA binding was 6.3 M⁻¹. The compound further had an increase in lifespan (ILS) in the assay listed under Mus musculus [4] of 52%. In addition, the OD with Mus musculus [5] was 3.9 mg/kg. The Ratio in [7] was 47.

Regarding `CN1CCN(c2ccc3[nH]c(-c4ccc5[nH]c(CCCc6ccc(N(CCCl)CCCl)cc6)nc5c4)nc3c2)CC1`, the IC50 in the assay on CHO-AA8 [1] turned out to be 1320 nM; in the assay with P388, 20 nM. The DNA binding in the assay with Nucleic Acid [6] turned out to be 4.55 M⁻¹. Besides, the ILS entry in the assay filed under Mus musculus [9] is “inactive”. Also, the OD with Mus musculus [5] came out at 5.9 mg/kg. Moreover, the Ratio in assay [7] is 46.

`CN1CCN(c2ccc3[nH]c(-c4ccc5[nH]c(-c6ccc(N(C)CCCl)cc6)nc5c4)nc3c2)CC1`: the half-inhibitory concentration (IC50) came out at 5750 nM in the assay on CHO-AA8 [1] and 500 nM in the assay on P388. This compound registered an increase in life span (ILS) in the assay filed under Mus musculus [4] of 86%. Moreover, the OD in the assay with Mus musculus [5] was 30 mg/kg. Further, the Ratio in assay [7] turned out to be 14.
